Data on six molecules can be found in PMC7775634 (Cell reports, 2020).

Ends that are not written are not given here. * marks the point of attachment. Biotin = O=C1N[C@H]2[C@H](CS[C@H]2CCCCC(=O)*)N1; Rhodamine = not defined here

In general, Kd refers to the equilibrium constant for the complex coming apart. A low value points to a tighter complex.

The subject of one test is Imp2 F-BAR domain. The test can be described thus: In vitro binding assay. Also noted: species or system S. pombe. As to conditions: biotin-labeled peptide; streptavidin pull down; SDS-PAGE, Coomassie. A digest of the protocol:
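Biotinylated test peptide (0.10 μM) and purified F-BAR domain (0.05 μM) were mixed with streptavidin resin. Incubation was 1 h at 4°C in 50 mM Tris pH 7.4, 250 mM NaCl, 0.1% NP-40. Resin was washed thoroughly. Bound protein was resolved by SDS-PAGE and stained with Coomassie blue.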

Test [1] deals with T1, Cdc15 F-BAR domain (E30K E152K) (Schizosaccharomyces pombe, UniProt Q09822, E152K/E30K).
T1 sequence (Q09822 19-312 E30K/E152K): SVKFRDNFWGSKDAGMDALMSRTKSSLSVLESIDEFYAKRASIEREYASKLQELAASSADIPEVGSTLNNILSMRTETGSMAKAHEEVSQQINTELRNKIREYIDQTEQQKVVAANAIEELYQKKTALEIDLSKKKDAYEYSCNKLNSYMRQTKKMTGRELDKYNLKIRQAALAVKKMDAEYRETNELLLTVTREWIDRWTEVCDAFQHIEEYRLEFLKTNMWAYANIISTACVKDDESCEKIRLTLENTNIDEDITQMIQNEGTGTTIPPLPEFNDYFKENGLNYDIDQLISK
The test can be described thus: Isothermal titration calorimetry. It is filed as binding, S. pombe. Background: ITC needs no label: the signal is the heat of the interaction.

Test [2] has as its system Cdc15 phosphostate in cells. The conditions noted are these: FK506-treated cells; ref Martín-García et al., 2018; cited from earlier work.
The next test deals with Cdc15 F-BAR domain. The test can be described thus: Binding between purified Cdc15 F-BAR domain and recombinant CN. Also noted: species or system S. pombe.
The conditions of test [3]: phosphorylated; ref Bhattacharjee et al., 2020; cited from earlier work.
Test [4] addresses T2, GFP-Cdc15 F-BAR domain (residues 19-312) (S. pombe, UniProt Q09822 19-312).
T2 sequence (looked up): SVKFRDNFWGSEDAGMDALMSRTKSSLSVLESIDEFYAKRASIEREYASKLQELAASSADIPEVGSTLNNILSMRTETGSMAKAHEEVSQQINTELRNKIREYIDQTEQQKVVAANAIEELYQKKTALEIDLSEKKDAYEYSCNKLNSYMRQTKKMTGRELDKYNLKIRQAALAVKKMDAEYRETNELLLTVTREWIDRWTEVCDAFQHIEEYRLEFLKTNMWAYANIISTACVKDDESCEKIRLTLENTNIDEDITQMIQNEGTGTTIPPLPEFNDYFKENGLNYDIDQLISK
The test can be described thus: recruitment to giant unilamellar vesicles, fluorescence microscopy.

Regarding “Cdc12 peptide (residues 20–40): Cdc12 (residues 20–40) peptide synthesized with an N-terminal biotin modification, used for binding assays (Biotin-TPTPSARRTIGPRAPKSKTTY)”, in the test on Imp2 F-BAR domain, the “interaction with Imp2 F-BAR domain” value is reported as “did not interact”.

TPTPSARRTIGPRAPKSKTTY [Cdc12 peptide] had a Kd in test [1] of 5 µM.

Turning to `C=CC[C@@H]1/C=C(\C)C[C@H](C)C[C@H](OC)[C@H]2O[C@@](O)(C(=O)C(=O)N3CCCC[C@H]3C(=O)O[C@H](/C(C)=C/[C@@H]3CC[C@@H](O)[C@H](OC)C3)[C@H](C)[C@@H](O)CC1=O)[C@H](C)C[C@@H]2OC` [FK506], the Cdc15 phosphostate entry in test [2] is recorded as “Cdc15 phosphostate changes”.

Consider “recombinant CN: Calcineurin produced by co-expressing Ppb1 as a 6xHis fusion (catalytic subunit), Cnb1 (regulatory subunit), and Cam1 (calmodulin)”, for which the “binding to purified Cdc15 F-BAR domain” value in the test on Cdc15 F-BAR domain was “did not detect binding”.

B1: Cdc15 (E30K E152K): Full-length FLAG-Cdc15 (E30K E152K) co-expressed with kinase Pom1 (protein, UniProt Q09822 1-927, looked up, variant E30K E152K)
chain: MEVNGVSQSEAAPYVTKSSVKFRDNFWGSKDAGMDALMSRTKSSLSVLESIDEFYAKRASIEREYASKLQELAASSADIPEVGSTLNNILSMRTETGSMAKAHEEVSQQINTELRNKIREYIDQTEQQKVVAANAIEELYQKKTALEIDLSKKKDAYEYSCNKLNSYMRQTKKMTGRELDKYNLKIRQAALAVKKMDAEYRETNELLLTVTREWIDRWTEVCDAFQHIEEYRLEFLKTNMWAYANIISTACVKDDESCEKIRLTLENTNIDEDITQMIQNEGTGTTIPPLPEFNDYFKENGLNYDIDQLISKAPSYPYSSSRPSASASLASSPTRSAFRPKTSETVSSEVVSSPPTSPLHSPVKPVSNEQVEQVTEVELSIPVPSIQEAESQKPVLTGSSMRRPSVTSPTFEVAARPLTSMDVRSSHNAETEVQAIPAATDISPEVKEGKNSENAITKDNDDIILSSQLQPTATGSRSSRLSFSRHGHGSQTSLGSIKRKSIMERMGRPTSPFMGSSFSNMGSRSTSPTKEGFASNQHATGASVQSDELEDIDPRANVVLNVGPNMLSVGEAPVESTSKEEDKDVPDPIANAMAELSSSMRRRQSTSVDDEAPVSLSKTSSSTRLNGLGYHSRNTSIASDIDGVPKKSTLGAPPAAHTSAQMQRMSNSFASQTKQVFGEQRTENSARESLRHSRSNMSRSPSPMLSRRSSTLRPSFERSASSLSVRQSDVVSPAPSTRARGQSVSGQQRPSSSMSLYGEYNKSQPQLSMQRSVSPNPLGPNRRSSSVLQSQKSTSSNTSNRNNGGYSGSRPSSEMGHRYGSMSGRSMRQVSQRSTSRARSPEPTNRNSVQSKNVDPRATFTAEGEPILGYVIALYDYQAQIPEEISFQKGDTLMVLRTQEDGWWDGEIINVPNSKRGLFPSNFVQTV
modifications: full-length FLAG tag
In the case of B1, the membrane binding result in test [3] is given as “did not bind membrane”.

B2: Rhodamine-Cdc12(aa20-40) peptide (peptide)
peptide: Rhodamine-TPTPSARRTIGPRAPKSKTTY
modifications: reading uncertain
Take B2: in test [4], the binding result is on record as “binds”.
